# Test results from ChEMBL document CHEMBL2176974, “A bactericidal guanidinomethyl biaryl that alters the dynamics of bacterial FtsZ polymerization” (J Med Chem, 2012).
# Where a chain is given by its changes, count along the chain named. pKd: −log10 of the molar value. Active and inactive are the calls of the source. No cut-off for these calls is given here.
# Key:
# [1] = tested on: T1, Cell division protein FtsZ (Staphylococcus aureus), P0A031 [G196A]; experiment: Binding affinity to Staphylococcus aureus FtsZ G196A mutant self-polymerization at 20 ug/mL by microtiter plate-based light scattering assay
# T1 sequence (whole entry): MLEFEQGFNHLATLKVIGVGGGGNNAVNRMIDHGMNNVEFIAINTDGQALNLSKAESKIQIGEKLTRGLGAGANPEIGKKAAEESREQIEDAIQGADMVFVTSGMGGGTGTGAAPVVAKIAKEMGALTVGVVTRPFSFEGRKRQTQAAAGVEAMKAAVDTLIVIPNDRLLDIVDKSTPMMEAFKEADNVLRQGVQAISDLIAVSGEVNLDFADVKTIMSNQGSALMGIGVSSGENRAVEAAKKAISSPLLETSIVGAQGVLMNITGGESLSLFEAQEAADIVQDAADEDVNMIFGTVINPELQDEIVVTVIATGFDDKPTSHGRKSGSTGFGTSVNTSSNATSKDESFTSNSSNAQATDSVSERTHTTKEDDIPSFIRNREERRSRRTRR
# [2] = tested on: Staphylococcus aureus; experiment: Antimicrobial effect against 3x10^9 CFU/ml methicillin-sensitive Staphylococcus aureus 8325-4 at 4 to 32 times MIC assessed as incidence of colonies growth measured after 24 incubation by large inoculation approach based drug resistance detection method; format: functional, organism-based
# Outline: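 Inoculum count checked on nonselective plates. Incubated at 37 °C and examined after 24 h and daily thereafter. Mutation frequency = colonies on selective plates / total bacteria plated.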
# [3] = tested on: T2, Cell division protein FtsZ (Staphylococcus aureus), P0A031 [I228R]; experiment: Binding affinity to Staphylococcus aureus FtsZ I228R mutant self-polymerization at 20 ug/mL by microtiter plate-based light scattering assay
# T2 sequence (whole entry): T1 sequence (whole entry) with A196G, I228R
# [4] = tested on: T3, Cell division protein FtsZ (Staphylococcus aureus), P0A031 [E185A]; experiment: Binding affinity to Staphylococcus aureus FtsZ E185A mutant self-polymerization at 10 ug/mL by microtiter plate-based light scattering assay
# T3 sequence (whole entry): T1 sequence (whole entry) with E185A, A196G
# [5] = tested on: Streptococcus agalactiae; experiment: Antimicrobial activity against Streptococcus agalactiae Strep B ATCC 12386 incubated for 24 hrs by broth microdilution method; format: functional; conditions: Strep B ATCC 12386, 24 h
# Outline: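 CLSI broth microdilution. Log-phase bacteria at 10⁵ CFU/mL were exposed to 2-fold serial dilutions (64 to 0.016 μg/mL) in cation-adjusted Mueller-Hinton broth, 5% defibrinated sheep blood added for Streptococcus. Incubated aerobically 24 h at 37 °C. Growth read as OD600; MIC taken as the lowest concentration giving 90% growth inhibition.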
# [6] = target: T4, Cell division protein FtsZ (Escherichia coli K-12, UniProt P0A9A6); experiment: Binding affinity to Escherichia coli FtsZ at 25 degC by fluorescence anisotropy assay; conditions: read-out: Kd
# T4 sequence (P0A9A6 whole entry): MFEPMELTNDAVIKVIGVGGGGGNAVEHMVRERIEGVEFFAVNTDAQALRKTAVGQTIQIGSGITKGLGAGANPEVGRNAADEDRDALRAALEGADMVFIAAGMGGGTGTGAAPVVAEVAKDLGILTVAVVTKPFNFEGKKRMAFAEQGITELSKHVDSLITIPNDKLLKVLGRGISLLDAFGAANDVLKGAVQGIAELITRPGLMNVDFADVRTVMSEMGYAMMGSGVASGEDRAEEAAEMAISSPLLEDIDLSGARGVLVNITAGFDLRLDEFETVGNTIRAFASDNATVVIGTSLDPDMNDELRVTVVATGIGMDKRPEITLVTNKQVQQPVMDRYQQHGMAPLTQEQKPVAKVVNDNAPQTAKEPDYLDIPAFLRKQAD
# [7] = target: T5, Cell division protein FtsZ (Staphylococcus aureus, UniProt P0A031); experiment: Binding affinity to Staphylococcus aureus FtsZ expressed in Escherichia coli BL21 (DE3) at 25 degC by fluorescence anisotropy assay; conditions: read-out: Kd
# T5 sequence (P0A031 whole entry): T1 sequence (whole entry) with A196G
# Outline: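 Intrinsic compound fluorescence anisotropy. Compound at 5 μM was titrated with 0–25 μM FtsZ in 50 mM Tris·HCl pH 7.4, 50 mM KCl, 2 mM magnesium acetate. Samples were incubated 5 min at 25 °C, excited at 245 nm with emission at 318 nm, and G-corrected. Runs were in triplicate and averaged. Kd was obtained by nonlinear least-squares fit. SaFtsZ was expressed in E. coli BL21(DE3) and purified by ammonium sulfate, MonoQ and Superdex-200.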
# [8] = tested on: Staphylococcus aureus; experiment: Bactericidal activity against methicillin-sensitive Staphylococcus aureus 8325-4 at 8 times MIC measured 2 hrs post dose for 24 hrs assessed as log reduction in bacterial CFU by time kill study; format: functional
# Outline: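 Exponentially growing S. aureus 8325-4 was diluted in CAMH broth to 10⁵–10⁶ CFU/mL. […] Samples taken at 2, 4 and 6 h were pelleted or diluted, then plated on TSA. Colonies were counted after 24 h at 37 °C. Points are the mean of two independent measurements.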
smiles,measurement,setting,value
CC(C)(C)c1ccc(-c2cccc(CNC(=N)N)c2)cc1,Activity,[1],Active
same,Activity,[2],Active
same,Activity,[3],Active
same,Activity,[4],inactive
same,MIC,[5],16 mg/L
same,pKd,[6],5.42
same,pKd,[7],5.46
same,FC,[8],3
